Assay results from ChEMBL document CHEMBL4043255, “Design, synthesis and biological evaluation of novel histone deacetylase inhibitors incorporating 4-aminoquinazolinyl systems as capping groups” (Bioorg Med Chem Lett, 2017).
pIC50: −log10 of the molar value. Each block holds one compound with its values, some of them ahead of it.

Legend:
[1] = Inhibition of HDAC in human HeLa nuclear extract using Fluor de Lys as substrate after 15 mins by fluorescence assay
PC-3 = experiment: Anti-proliferative activity against human PC3 cells after 48 hrs by MTT assay; format: functional, cell-based; settings: PC-3, 48 h
in vivo [2] = settings: Sprague-Dawley, rat, iv, 2 mg/kg
in vivo [3] = settings: Sprague-Dawley, rat, po, 20 mg/kg
A549 [4] = experiment: Anti-proliferative activity against human A549 cells after 48 hrs by MTT assay; format: functional, cell-based; settings: A549, 48 h
[5] = target: T1, Protein deacetylase HDAC6 (Homo sapiens, UniProt Q9UBN7); experiment: Inhibition of HDAC6 (unknown origin)
T1 sequence (Q9UBN7 whole entry): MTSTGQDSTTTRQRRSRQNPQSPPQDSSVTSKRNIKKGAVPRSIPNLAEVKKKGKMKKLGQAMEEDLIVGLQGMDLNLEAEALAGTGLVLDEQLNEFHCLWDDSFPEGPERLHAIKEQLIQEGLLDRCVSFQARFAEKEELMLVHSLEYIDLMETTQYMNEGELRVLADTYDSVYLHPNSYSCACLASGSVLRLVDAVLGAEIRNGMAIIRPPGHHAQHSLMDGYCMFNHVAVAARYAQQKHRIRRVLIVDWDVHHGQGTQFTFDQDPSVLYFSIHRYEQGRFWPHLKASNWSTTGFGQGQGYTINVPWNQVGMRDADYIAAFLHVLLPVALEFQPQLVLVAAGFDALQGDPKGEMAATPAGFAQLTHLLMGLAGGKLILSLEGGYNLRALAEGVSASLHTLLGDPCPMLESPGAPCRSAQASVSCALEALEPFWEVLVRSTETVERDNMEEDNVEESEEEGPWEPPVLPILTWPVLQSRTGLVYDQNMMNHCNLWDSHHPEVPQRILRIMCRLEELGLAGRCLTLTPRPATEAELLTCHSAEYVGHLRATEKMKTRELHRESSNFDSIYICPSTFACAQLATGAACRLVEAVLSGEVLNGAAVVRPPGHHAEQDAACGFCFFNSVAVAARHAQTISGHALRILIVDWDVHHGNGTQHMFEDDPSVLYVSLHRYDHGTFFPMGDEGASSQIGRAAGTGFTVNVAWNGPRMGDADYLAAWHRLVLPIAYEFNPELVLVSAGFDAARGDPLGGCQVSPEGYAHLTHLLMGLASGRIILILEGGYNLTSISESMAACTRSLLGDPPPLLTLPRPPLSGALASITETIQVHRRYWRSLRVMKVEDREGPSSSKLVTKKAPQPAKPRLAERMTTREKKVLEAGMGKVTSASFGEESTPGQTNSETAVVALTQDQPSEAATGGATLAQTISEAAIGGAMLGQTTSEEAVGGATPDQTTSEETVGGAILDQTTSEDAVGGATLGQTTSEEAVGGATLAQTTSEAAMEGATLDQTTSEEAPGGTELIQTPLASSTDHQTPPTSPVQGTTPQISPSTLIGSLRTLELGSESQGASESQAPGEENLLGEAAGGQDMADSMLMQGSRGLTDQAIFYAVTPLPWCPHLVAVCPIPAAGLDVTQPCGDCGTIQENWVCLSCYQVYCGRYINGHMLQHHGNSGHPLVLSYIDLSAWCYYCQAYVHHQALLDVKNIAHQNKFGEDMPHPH

[6] = target: Voltage-gated inwardly rectifying potassium channel KCNH2 (Homo sapiens, UniProt Q12809); experiment: Inhibition of recombinant human ERG expressed in HEK293 cells at -80 mV holding potential measured for 9 mins by Qpatch clamp method; format: cell-based
Histone deacetylase 1 = Histone deacetylase 1 (Homo sapiens, UniProt Q13547); experiment: Inhibition of HDAC1 (unknown origin)
HCT-116 = experiment: Anti-proliferative activity against human HCT116 cells after 48 hrs by MTT assay; format: functional, cell-based; settings: HCT-116, 48 h
MDA-MB-231 = experiment: Anti-proliferative activity against human MDA-MB-231 cells after 48 hrs by MTT assay; format: functional, cell-based; settings: MDA-MB-231, 48 h
K562 = experiment: Anti-proliferative activity against human K562 cells after 48 hrs by MTT assay; format: functional, cell-based; settings: K562, 48 h
Histone deacetylase 8 = target: T2, Histone deacetylase 8 (Homo sapiens, UniProt Q9BY41); experiment: Inhibition of HDAC8 (unknown origin)
T2 sequence (Q9BY41 whole entry): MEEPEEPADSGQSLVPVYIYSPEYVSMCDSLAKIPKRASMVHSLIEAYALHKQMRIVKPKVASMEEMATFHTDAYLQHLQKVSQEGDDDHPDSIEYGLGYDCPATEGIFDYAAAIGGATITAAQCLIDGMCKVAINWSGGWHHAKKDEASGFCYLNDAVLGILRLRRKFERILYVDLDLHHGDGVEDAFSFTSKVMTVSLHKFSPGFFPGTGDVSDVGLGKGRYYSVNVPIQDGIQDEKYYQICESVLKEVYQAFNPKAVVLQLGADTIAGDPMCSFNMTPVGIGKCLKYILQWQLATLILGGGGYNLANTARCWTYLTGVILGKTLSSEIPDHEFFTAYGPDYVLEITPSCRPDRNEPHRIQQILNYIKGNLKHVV

MRC5 = experiment: Anti-proliferative activity against human MRC5 cells after 48 hrs by MTT assay; format: ADME, cell-based; settings: MRC5, 48 h
[7] = Clearance in Sprague-Dawley rat at 2 mg/kg, iv by HPLC method; format: ADME, organism-based; settings: in vivo
Summary of the method: (§1)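 Female Sprague-Dawley rats were dosed with the compound at 2 mg/kg iv (for clearance and terminal half-life) or 20 mg/kg orally (for Cmax, Tmax and oral bioavailability). Blood was collected at various time points up to 24 h, and plasma was analyzed by HPLC coupled to triple quadrupole mass spectrometry.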

A549 [8] = experiment: Antitumor activity against human A549 cells xenografted in mouse assessed as tumor growth inhibition at 20 mg/kg, ip administered once every other day for 21 days relative to control; format: functional; settings: 504 h, read-out: TGI
Summary of the method: (§2)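 Mice bearing non-small cell lung cancer A549 xenografts were given the compound ip at 20 or 40 mg/kg once every other day for a 21-day efficacy study.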

[9] = Cmax in Sprague-Dawley rat at 20 mg/kg, po by HPLC method; format: ADME, organism-based; parameters: dose 20 mg/kg, route oral; settings: in vivo; summary of the method: as §1
[10] = Oral bioavailability in Sprague-Dawley rat at 20 mg/kg by HPLC method; format: ADME, organism-based; settings: in vivo; summary of the method: as §1
[11] = Terminal half life in Sprague-Dawley rat at 2 mg/kg, iv by HPLC method; format: ADME, organism-based; settings: in vivo, read-out: beta t1/2 (converted); summary of the method: as §1
Mus musculus = experiment: Toxicity in mouse xenografted with human A549 cells at 20 to 40 mg/kg, ip administered once every other day for 21 days; format: organism-based; settings: in vivo, 504 h; summary of the method: as §2
[12] = Tmax in Sprague-Dawley rat at 20 mg/kg, po by HPLC method; format: ADME, organism-based; settings: in vivo; summary of the method: as §1
A549 [13] = experiment: Antitumor activity against human A549 cells xenografted in mouse assessed as tumor growth inhibition at 40 mg/kg, ip administered once every other day for 21 days relative to control; format: functional; settings: 504 h, read-out: TGI; summary of the method: as §2

Chain of Histone deacetylase 1 (Q13547 whole entry): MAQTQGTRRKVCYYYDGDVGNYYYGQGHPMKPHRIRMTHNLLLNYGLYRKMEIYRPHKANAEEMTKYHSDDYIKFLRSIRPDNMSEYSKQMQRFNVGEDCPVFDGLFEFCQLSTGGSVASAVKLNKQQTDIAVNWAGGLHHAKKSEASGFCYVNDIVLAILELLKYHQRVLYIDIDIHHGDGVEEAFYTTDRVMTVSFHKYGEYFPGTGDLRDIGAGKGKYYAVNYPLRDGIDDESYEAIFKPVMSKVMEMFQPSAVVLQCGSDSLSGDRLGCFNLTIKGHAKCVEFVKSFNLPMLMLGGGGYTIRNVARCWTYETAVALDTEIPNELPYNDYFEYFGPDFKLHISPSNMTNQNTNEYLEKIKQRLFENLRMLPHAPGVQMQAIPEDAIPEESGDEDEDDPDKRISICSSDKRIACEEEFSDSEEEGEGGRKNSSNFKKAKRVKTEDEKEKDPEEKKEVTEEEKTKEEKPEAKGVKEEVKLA
Chain of Voltage-gated inwardly rectifying potassium channel KCNH2 (Q12809 whole entry): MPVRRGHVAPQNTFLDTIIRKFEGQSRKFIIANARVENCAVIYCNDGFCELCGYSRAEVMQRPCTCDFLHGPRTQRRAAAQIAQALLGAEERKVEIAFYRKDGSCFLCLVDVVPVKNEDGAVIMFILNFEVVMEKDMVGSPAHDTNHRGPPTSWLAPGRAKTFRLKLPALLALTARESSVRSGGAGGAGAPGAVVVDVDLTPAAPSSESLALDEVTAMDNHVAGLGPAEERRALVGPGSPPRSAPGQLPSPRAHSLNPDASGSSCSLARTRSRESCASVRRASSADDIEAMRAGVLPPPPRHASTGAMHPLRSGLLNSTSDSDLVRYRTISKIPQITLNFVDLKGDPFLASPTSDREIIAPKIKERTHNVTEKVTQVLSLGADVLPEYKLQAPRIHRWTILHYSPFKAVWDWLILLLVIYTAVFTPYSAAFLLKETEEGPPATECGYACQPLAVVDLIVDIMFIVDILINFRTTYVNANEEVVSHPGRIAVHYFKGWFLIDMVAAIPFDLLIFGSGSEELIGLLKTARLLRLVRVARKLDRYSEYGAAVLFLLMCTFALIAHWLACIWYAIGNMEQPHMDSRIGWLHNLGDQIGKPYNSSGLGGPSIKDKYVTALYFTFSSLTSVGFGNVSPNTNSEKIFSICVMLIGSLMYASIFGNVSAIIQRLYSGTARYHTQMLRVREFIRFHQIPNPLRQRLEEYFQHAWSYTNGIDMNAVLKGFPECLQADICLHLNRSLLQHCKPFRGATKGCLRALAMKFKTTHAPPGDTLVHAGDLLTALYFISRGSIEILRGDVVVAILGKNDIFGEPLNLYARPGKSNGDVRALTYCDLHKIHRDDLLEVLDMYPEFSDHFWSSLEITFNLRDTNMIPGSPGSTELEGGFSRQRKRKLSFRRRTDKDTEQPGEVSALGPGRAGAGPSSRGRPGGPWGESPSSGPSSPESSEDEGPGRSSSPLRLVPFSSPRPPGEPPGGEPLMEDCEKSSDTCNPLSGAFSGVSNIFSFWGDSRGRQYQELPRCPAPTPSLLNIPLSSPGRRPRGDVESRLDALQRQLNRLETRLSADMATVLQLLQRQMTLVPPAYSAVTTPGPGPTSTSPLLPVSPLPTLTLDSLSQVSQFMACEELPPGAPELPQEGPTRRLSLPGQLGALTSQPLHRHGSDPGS

pIC50 [1]: 7.62
SMILES: O=C(CCCCCCNc1ncnc2cc(Cl)ccc12)NO

pIC50 [1]: < 5.70
SMILES: O=C(CCCCCCNC(=O)c1ccccc1)NO

pIC50 [1]: 7.64
SMILES: O=C(CCCCCCNc1ncnc2ccc([N+](=O)[O-])cc12)NO

pIC50 [1]: 6.82
SMILES: COCCOc1cc2ncnc(NCCCCCCC(=O)NO)c2cc1OCCOC

pIC50 (PC-3): 5.53 | half-life (in vivo [2]): 12 min | bioavailability (in vivo [3]): 11%
SMILES: O=C(CCCCCCC(=O)Nc1ccccc1)NO [VORINOSTAT]

pIC50 [1]: 7.70
SMILES: Cc1ccc2ncnc(NCCCCCCC(=O)NO)c2c1

pIC50 [1]: 7.47
SMILES: O=C(CCCCCCNc1ncnc2ccccc12)NO

pIC50 [1]: 7.39
SMILES: O=C(CCCCCNc1ncnc2ccccc12)NO

pIC50 [1]: 7.92
SMILES: Nc1ccc2ncnc(NCCCCCCC(=O)NO)c2c1

pIC50 [1]: 7.88
SMILES: COc1cc2ncnc(NCCCCCCC(=O)NO)c2cc1OC

pIC50 [1]: 7.98
SMILES: COc1cc2ncnc(NCCCCCC(=O)NO)c2cc1OC

pIC50 (A549 [4]): 6.83 | pIC50 [5]: 8.10 | pIC50 [1]: 8.09 | pIC50 (Histone deacetylase 1): 7.89 | pIC50 (PC-3): 5.99 | pIC50 (HCT-116): 5.46 | pIC50 (MDA-MB-231): 6.31 | pIC50 (K562): 6.07 | pIC50 (Histone deacetylase 8): 5.84
SMILES: O=C(CCCCCCNc1ncnc2ccc(F)cc12)NO
pIC50 [6]: < 4.52 | pIC50 (MRC5): 4.12

pIC50 [1]: 7.68
SMILES: O=C(CCCCCCNc1ncnc2cc(F)ccc12)NO

pIC50 [1]: 7.26
SMILES: Cc1cccc2c(NCCCCCCC(=O)NO)ncnc12

clearance [7]: 53 mL/min/kg | pIC50 (A549 [4]): 7.10 | Cmax [9]: 146 ng/mL | pIC50 [5]: 8.15 | bioavailability [10]: 16.8% | half-life [11]: 172 min | pIC50 [1]: 8.51 | pIC50 (Histone deacetylase 1): 7.96 | pIC50 (PC-3): 6.12 | Tmax [12]: 15 min | pIC50 (HCT-116): 5.68 | pIC50 (MDA-MB-231): 6.77 | pIC50 (K562): 5.92 | pIC50 (Histone deacetylase 8): 5.71
SMILES: O=C(CCCCCCNc1ncnc2ccc(Cl)cc12)NO
inhibition in vivo at 20 mg/kg (A549 [8]): 53.1% | Activity (Mus musculus): Non-Toxic | pIC50 [6]: < 4.52 | pIC50 (MRC5): 4.26 | inhibition in vivo at 40 mg/kg (A549 [13]): 76.4%
